A selection: hits, their analogues and other compounds. The true share with any hit is near 3.1%.
Insulin prom inh – inhibitors of insulin promoter-driven GFP, primary screen, imaging, TRM-6 cells (human fetal islet line), eGFP reporter, cell count; reporter expression induced with tamoxifen; inhibition, % at 2 µM; 130,000 tested, 0.9% active; AID 1273, 2008;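 active = inhibition above the mean plus 3 SD, with well images judged a real hit on visual review, cut at about 60% in these data, passing the limit was not always enough; inconclusive = inhibition over the cutoff but images rejected on review; inactive = inhibition not above the cutoff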
Yeast lifespan up – compounds extending yeast replicative lifespan, primary screen, S. cerevisiae, OD615; S. cerevisiae growth with nicotinamide; deaD strain in restrictive glucose medium; inhibition of the nicotinamide effect, % at 10 µM; 130,000 tested, 0.68% active; AID 775, 2007;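 active = inhibition above a set limit, placed 3 SD over the median of all compounds, cut at about 26% in these data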
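Material: Modified budding yeast, DeaD strain | Medium: Restrictive glucose medium | Probe or stimulus: 1.5 mM nicotinamide | Dosing: Single dose 10 µM compound, 0.25% DMSO | Times: 48 h at 30 °C | Technique: OD615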
RAM inhibit – inhibitors of the yeast RAM network, primary screen, dse1pr::URA3 reporter, 5-FOA selection | S. cerevisiae dse1pr::URA3 reporter, 5-FOA growth OD615, 2 d; analog-sensitive cbk1-as2 kinase mutant strain | inhibition, % at 50 µM | 190,000 tested, 1.8% active;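 active = inhibition above a set limit, 3 SD over mean compound inhibition, cut at about 8.4% in these data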;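 also: inhibition rescues growth on 5-FOA so higher OD means more RAM inhibition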
Ins promoter up – insulin promoter activators in MIN6 cells, imaging, high-content screening, mouse beta cells | MIN6 insulin promoter-GFP reporter; hits give high values | z-score at 5 µM | 190,000 tested, 0.3% active;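 active = z-score above 3 at 5 µM with at least 500 cells counted in the well; inconclusive = wells under 500 cells, flagged as cytotoxic or low count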
Yeast growth inh – growth inhibitors of yeast BB579 in restrictive medium, primary screen, yeast lifespan-shortening project, S. cerevisiae; OD615, 48 h; inhibition, % at 10 µM; 140,000 tested, 0.51% active; AID 804, 2007;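 active = inhibition above a set limit, 3 SD over the mean compound inhibition, cut at about 44% in these data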
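controls = amphotericin B 10 µg/mL, positive | assay system = DeaD yeast strain BB579 | schedule = 48 h compound exposure at 30 °C after 4 h preincubation | detection = OD615 turbidity measurement | medium = restrictive CSMM-D medium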
Numbers stand for hits; - = inactive; ? = inconclusive; . = no result given.

SMILES	Insulin prom inh	Yeast lifespan up	RAM inhibit	Ins promoter up	Yeast growth inh
O=C(COC(=O)c1cncc(Br)c1)NC1CCCCCC1	.	.	-	-	.
COc1cc(NC(=S)NCCC(c2ccccc2)c2ccccc2)cc(OC)c1	-	-	9.1	-	-
Cc1cc(C)n(C(=O)CNC(=O)C(c2ccccc2)c2ccccc2)n1	-	.	8.8	.	-
Cc1ccc(NC(=O)CSc2nnc3ccccn23)cc1S(=O)(=O)N1CCOCC1	.	.	-	-	.
NS(=O)(=O)c1ccc(NC(=O)COC(=O)COc2ccccc2)cc1	-	.	-	-	.
Cc1ccc2c(c1)-c1nc3ccccc3cc1C2=NC1CCCCC1	.	-	-	.	47
FC(F)(F)c1ccc2c(c1)nc1n2CCCC1	73	-	-	-	-
CCC(=Nc1ccc(Cc2ccncc2)cc1)c1c(O)n(C)c(=O)n(C)c1=O	.	27	-	?	-
CC(C)OC(=O)CSc1nc2c(c(C3CC=CCC3)c1C#N)CCC2 (configuration not stated)	-	-	11	-	-
Cc1ccc(-n2c(O)c(C=Nc3ccccc3-c3n[nH]c(=S)[nH]c3=O)c3ccccc3c2=O)c(C)c1	-	.	11	-	.
COc1cccc(NC(=O)c2cc(C(=O)Nc3cccc(OC)c3)n(C)n2)c1	-	-	11	-	-
Cc1ccc(C2(C(F)(F)F)N=C3Sc4cc(C)ccc4N3C(=O)N2)cc1 (configuration not stated)	-	-	-	3.5	-
CC(C)c1ccc(N2C(=O)CC(NNC(=O)c3cccnc3)C2=O)cc1 (configuration not stated)	.	.	.	-	.
COc1cc(Br)cc(CNc2ccc(F)c([N+](=O)[O-])c2)c1O	-	.	8.9	-	.
CC(=O)N(CC(C)(C)CC=C(C)C)c1ccccc1	65	.	-	-	-
COc1ccc(C2CC(c3ccccc3)=NN2C(=O)COC(=O)C2CC2)cc1 (configuration not stated)	-	-	-	-	-
CC(C)n1nc(C(=O)Oc2ccc(Cl)cc2)c2ccccc2c1=O	-	29	-	-	-
CCCN1CCC(=NNC(=O)CSc2cc(C)c(Br)cc2C)CC1	-	-	-	-	-
Cc1cc(C(=O)N/N=C/c2ccc(O)c([N+](=O)[O-])c2)n[nH]1	.	-	-	-	-
CN(C)c1nc(N)nc(/C(C#N)=C/C2CC3C=CC2C3)n1 (configuration not stated)	-	-	-	3.05	-
O=[N+]([O-])c1ccc(Nc2nc(N/N=C\c3ccc4c(c3)OCO4)nc(N3CCCCC3)n2)cc1	-	-	11	.	-
COCCN1Cc2cc3cc(C)ccc3nc2SC1=Nc1cccc(OC)c1	-	.	-	-	.
CS/C(=N\S(=O)(=O)c1cccs1)Nc1ccc(Br)cc1F	-	31	-	-	-
CN(C)S(=O)(=O)c1cccc(NC(=S)NN=C(Cc2ccccc2)Cc2ccccc2)c1	-	-	10	-	-
COC(=O)C1CSC(C(=O)OC)N1C(=O)CN1CCN(c2ccccc2)CC1 (configuration not stated)	.	.	-	-	.
SMILES	Insulin prom inh	Yeast lifespan up	RAM inhibit	Ins promoter up	Yeast growth inh
COCCNC(=O)c1ccccc1NC(=O)Cc1ccccc1[N+](=O)[O-]	.	.	-	-	.
COc1ccc(-c2nn(-c3ccccc3)cc2/C=N/Nc2ccc(Cl)c(C(=O)O)c2)cc1OC	.	.	.	-	.
Cc1ccc(C)c(OCCCCn2ccnc2)c1	-	-	-	-	-
COc1cc(/C=C2/CC/C(=C/c3ccc(O)c(OC)c3)C2=O)ccc1O	.	.	.	-	.
Cc1ccc(NN2C(=O)C=C(c3ccc(Cl)cc3)C2=O)cc1	-	-	-	-	47
COc1cccc(OCCn2cc(C(=O)c3ccco3)c3ccccc32)c1	-	-	10	-	-
Cc1ccc2cc(CCNS(=O)(=O)c3ccc(F)cc3)c(=O)[nH]c2c1C	.	.	8.5	-	.
CCOC(=O)c1c(NC(=O)CSc2nnnn2CC)sc(C)c1C	.	-	8.9	.	-
COc1ccc(CN2C(=O)/C(=C/c3ccc(-c4ccc(Cl)c(C(=O)O)c4)o3)SC2=S)cc1	-	.	-	.	.
C=CCn1c(SCc2nc3c(c(=O)[nH]c(=O)n3CCCC)n2CCC)nnc1-c1ccccc1	.	-	-	-	-
COc1ccccc1-n1c(=O)oc2ccc(Cl)cc2c1=O	-	-	-	.	53
O=C(NCCCn1ccnc1)c1ccc(N2CCCCC2)c([N+](=O)[O-])c1	.	.	-	-	.
O=C(NCC1COc2ccccc2O1)c1ccc(NC(=O)C(c2ccccc2)c2ccccc2)cc1 (configuration not stated)	-	-	-	-	-
Cc1ccc(NC(=O)CCSc2nc(C)cc(C)n2)cc1	-	-	-	.	-
c1csc(-c2nn3cnnc3c3ccccc23)c1	-	.	-	-	.
COc1ccc(-c2n[nH]c(C)c2-c2ccc(Cl)cc2)c(O)c1	-	-	-	-	100
Cc1ccc(CNS(=O)(=O)c2cccc3nsnc23)cc1	.	.	-	-	.
COc1ccc(C(=O)N/N=C/c2cc3ccccc3[nH]c2=S)cc1	-	-	9.5	-	-
O=C1C=C(c2ccccc2)C(=O)N1Nc1ccccc1	-	-	-	-	44
Cc1ccc(C)c(-c2[nH]ncc2CN2CCCC(CO)(Cc3ccccc3C)C2)c1 (configuration not stated)	.	.	-	-	.
NC12NC(=O)C3(O)C4C5CC(C6C5C3C61)C42 (configuration not stated)	-	.	-	.	.
Cc1ccccc1NC(=O)CCN1CCCC1	.	.	-	-	.
COC(=O)c1ccc(C(=O)OC)c(NC(=O)N2c3ccccc3Sc3ccccc32)c1	.	-	-	-	-
CC(C)(C)c1ccc(S(=O)(=O)N2CCCCC2)cc1	-	-	-	-	-
O=C(CN1C(=O)CSc2ccccc21)Nc1ccc2c(c1)OCCO2	-	-	-	-	-
SMILES	Insulin prom inh	Yeast lifespan up	RAM inhibit	Ins promoter up	Yeast growth inh
CC(NC(=S)Nc1cccc(F)c1)C(c1cccs1)N1CCOCC1 (configuration not stated)	.	.	.	-	.
COc1cccc(S(=O)(=O)NCc2ccc(C(=O)Nc3ccc(Cl)c(Cl)c3)cc2)c1	-	-	-	3.13	-
CCN1C(=O)c2cccc3c(NC(=O)c4cccc(N5C(=O)CCC5=O)c4)ccc1c23	.	-	9.3	-	-
COc1cc(C(=O)NCc2ccc(-c3nc4ccccc4s3)cc2)cc(OC)c1OC	-	-	-	-	-
COc1ccc(CN(CC(=O)NC2CCCC2)C(=O)c2ccc(-c3ccccc3)[nH]2)cc1	-	.	8.8	-	.
O=[N+]([O-])c1cc(S(=O)(=O)C(F)(F)F)ccc1Sc1nc2ccccc2[nH]1	-	39	-	.	-
CS/C(=N\S(=O)(=O)c1cccs1)Nc1ccc(Cl)cc1	.	-	-	-	-
O=C(/C(=C/O)N=Nc1ccc(Cl)cc1)c1ccncc1	-	77	-	-	-
CC1(C)CC(NC(=O)C(=O)NCCc2ccccc2)CC(C)(C)N1	.	.	.	-	.
